TNAP act mid DEA = activators of human TNAP at intermediate phosphate acceptor; 64,000 tested, under 10 active; activation factor at 20 µM; purified TNAP, CDP-star luminescence, 100 mM DEA, 30 min; stronger effect = higher value; scale: 0 levamisole-inhibited, 1 vehicle-only enzyme; P05186;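 active = activation factor of at least 2 at 20 µM, relative to controls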
SF-1 act = activates the human nuclear receptor SF-1; activation, % at 10 µM; 65,000 compounds, 1.9% hits; AID 522; CHO-K1 Gal4-SF-1 LBD luciferase reporter; % increase over DMSO SF-1-specific signal; Q13285;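 active = activation above the mean activation of all tested compounds plus 3 SD, cut at about 50% in these data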
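Test system: CHO-K1 cells co-transfected with Gal4 DBD–human SF-1 LBD, 5xGal4 luciferase reporter. Quantity: 4,000 cells per well. Compound: 10 µM only. Incubation: compound added 1 h post-seeding, 20 h exposure at 37 °C, 5% CO2. Detection: SteadyLite luciferase luminescence. Replication: one test per compound.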
RORA act = activators of human nuclear receptor RORA; CHO-K1 Gal4-RORA LBD luciferase reporter, luminescence; percent increase over mock-subtracted basal signal; activation, % at 10 µM; 65,000 compounds, 1.5% hits; AID 560;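 active = activation above the mean of all tested compounds plus 3 SD, cut at about 49% in these data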
Target sequence (P35398 whole entry, looked up, the tested form may be a part): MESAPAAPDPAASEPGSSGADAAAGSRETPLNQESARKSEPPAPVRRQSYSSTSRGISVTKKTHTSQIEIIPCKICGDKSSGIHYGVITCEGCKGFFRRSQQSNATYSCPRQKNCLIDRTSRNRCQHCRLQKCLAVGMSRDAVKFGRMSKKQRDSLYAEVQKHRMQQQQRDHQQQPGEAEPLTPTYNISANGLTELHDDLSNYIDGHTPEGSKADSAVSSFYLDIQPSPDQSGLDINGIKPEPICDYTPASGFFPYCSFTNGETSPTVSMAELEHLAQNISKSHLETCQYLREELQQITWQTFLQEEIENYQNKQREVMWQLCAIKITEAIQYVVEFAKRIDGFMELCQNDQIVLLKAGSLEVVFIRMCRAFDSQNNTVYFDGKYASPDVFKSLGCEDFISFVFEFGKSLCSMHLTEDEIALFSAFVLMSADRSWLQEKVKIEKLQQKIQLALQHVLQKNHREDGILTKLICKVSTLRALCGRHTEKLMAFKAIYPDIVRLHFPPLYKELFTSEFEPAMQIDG
E coli RNAP = Escherichia coli RNA polymerase inhibition; 62,000 compounds, 0.2% hits; E. coli RNA polymerase, fluorescence transcription assay; P0A8V2; inhibition, %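 (tested at 10 µM)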; in the data active = inhibition above about 20%
MT1-MMP txn act = MT1-MMP promoter transcription activation | AID 750 | activation factor at 10 µM | HT1080 MT1-MMP promoter luciferase reporter, luminescence, overnight; stronger effect = higher value | 86,000 compounds, 0.16% hits;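 active = activation factor of at least 2 for MT1-MMP transcription at 10 µM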
Of the large screens only hits and unclear results are named; the others gave an inactive call. An excerpt weighted towards active compounds, which were near 2.1% of everything screened.

Oc1ccccc1C1=Nc2ncnn2C(c2ccc(F)cc2)C1 (stereo unspecified)	none
O=C(Nc1ccc2c(c1)OCCO2)c1cnc2n(c1=O)CCS2	SF-1 act 91, RORA act 88
Cc1ccc(C2CCN(C(=O)Nc3ccccc3)C2)cc1 (stereo unspecified)	SF-1 act 58, RORA act 92
CC(C)C1N=C(c2ccc3c(c2)OCO3)CC(c2ccccc2O)N1 (stereo unspecified)	MT1-MMP txn act 2 (no result: TNAP act mid DEA, SF-1 act, RORA act, E coli RNAP)
Cc1ccc2[nH]cc(C(=O)NCc3cccs3)c(=O)c2c1	none (no result: TNAP act mid DEA, SF-1 act, RORA act, E coli RNAP)
CC1=C(C)C(=O)NC(Nc2nc(C)c3cc(C)cc(C)c3n2)N1 (stereo unspecified)	none
O=C(Nc1ccc(F)c(Cl)c1)c1ccc2c(=O)n3c(nc2c1)CCCCC3	SF-1 act 74
O=C(Nn1cnc2ccccc2c1=O)c1ccccc1Cl	SF-1 act 65
Oc1ccc(-c2cccc(-c3ccc(O)cc3)n2)cc1	RORA act 51.8
Nc1nc(-c2cccs2)cs1	none (no result: TNAP act mid DEA, SF-1 act, RORA act, E coli RNAP)
CCc1cccc2c(-c3ccccc3)c3c(nc12)OCC3	none (no result: TNAP act mid DEA, SF-1 act, RORA act, E coli RNAP)
c1cncc(C2Nc3ccccc3-c3nc4ccccc4n32)c1 (stereo unspecified)	RORA act 58 (no result: MT1-MMP txn act)
c1cc(-c2nnc(-c3ccncc3)o2)ccn1	none
CCCCNC(=O)c1cc(-c2ccc(OC)c(OC)c2)on1	none
Cc1ccc(-c2cnc(-c3ccncc3)o2)cc1	SF-1 act 65, RORA act 58
CCCc1cc(C(N)=O)c(NC(=O)c2cc(C)on2)s1	none
COc1cccc(C(=O)Nc2ccc(N(C)C)cc2)c1OC	SF-1 act 50 (no result: MT1-MMP txn act)
COCCCn1cnc2c(c1=O)c1nc3ccccc3nc1n2-c1ccccc1	none
c1ccc(-c2noc(-c3cccc4ccccc34)n2)cc1	SF-1 act 65, RORA act 61, MT1-MMP txn act 2
CCOC(=O)/C(C#N)=C/C1=C(N2CCCC2)CC(C)(CC)OC1 (stereo unspecified)	none (no result: TNAP act mid DEA, SF-1 act, RORA act, E coli RNAP)
COc1cccc(C2=CC(c3ccc(N(C)C)cc3)n3nnnc3N2)c1 (stereo unspecified)	none
Cc1ccc2cc3cc(C(=O)N(C)C4CCCCC4)oc3nc2c1	SF-1 act 76.8
CN(C1CCS(=O)(=O)C1)S(=O)(=O)c1ccc(N2CCCC2=O)cc1 (stereo unspecified)	E coli RNAP 21
COc1cccc(C2=CC(c3ccccc3)n3nnnc3N2)c1 (stereo unspecified)	RORA act 79
COCCNC(=O)c1cc(-c2ccccc2OC)on1	SF-1 act 71, RORA act 52
O=C(CSc1nnc(COc2ccccc2)n1-c1ccccc1)c1cccs1	none (no result: MT1-MMP txn act)
Cc1ccc(NC(=O)Cn2cnc3c(cnn3C(C)(C)C)c2=O)cc1	E coli RNAP 22
CN(C)CCCNC(CC(=O)Nc1ccc(Cl)cc1)C(=O)O (stereo unspecified)	none
O=C(NCCN1CCOCC1)c1cc(-c2ccc(Br)cc2)on1	none
O=c1sc(Nc2ccccc2)nc2ccsc12	SF-1 act 56, RORA act 70 (no result: MT1-MMP txn act)
CC(=O)Nc1ccc(NC2=CC(=O)CC(C)(C)C2)cc1	none
CC(C)Oc1ccc(C2C(C(=O)c3ccco3)=C(O)C(=O)N2Cc2cccnc2)cc1 (stereo unspecified)	RORA act 70
COC(=O)c1ccc(OCC(=O)c2ccccc2OC)cc1	none (no result: TNAP act mid DEA, SF-1 act, RORA act, E coli RNAP)
Cc1ccc(C(=O)COC(=O)CNC(=O)c2ccco2)cc1	none
CN(C)c1ccc(NC(=O)Nc2ccc3snnc3c2)cc1	RORA act 56
Cc1cc(N)c(NC2=CC(=O)CC(C)(C)C2)cc1C	RORA act 70
Nc1nc(Nc2cccc(F)c2)nc2ccccc12	SF-1 act 67
Cc1nc2cc(C(=O)O)ccc2s1	SF-1 act 53
Cn1c(=O)c2c(nc(NCC3CCCO3)n2Cc2cccc(Br)c2)n(C)c1=O (stereo unspecified)	none (no result: TNAP act mid DEA, SF-1 act, RORA act, E coli RNAP)
CCCCOc1ccc(C(=O)Nc2cccc(C)n2)cc1	SF-1 act 59, RORA act 55
CC(=Nc1ccccc1C)C1=C(O)CSC1=O	none (no result: TNAP act mid DEA, SF-1 act, RORA act, E coli RNAP)
CCCCNC(=O)c1cc(-c2ccc(OC)cc2)on1	RORA act 59 (no result: MT1-MMP txn act)
NC(=O)c1c(NC(=O)Cc2cccs2)sc2c1CCC2	SF-1 act 51
CCCCOC(=O)C(C)Oc1ccc(=O)n(-c2ccccc2)n1 (stereo unspecified)	RORA act 57
O=C(OCC#CCSc1nnc(-c2ccc(Br)cc2)o1)c1ccco1	E coli RNAP 43
CCOC(=O)c1c(NC(=O)Cc2cccs2)sc2c1CCCC2	none
O=C(c1ccccc1)c1ccc(N2CCCC2)cc1	SF-1 act 77
O=C(Nc1ccccc1)Nc1nccs1	none (no result: TNAP act mid DEA, SF-1 act, RORA act, E coli RNAP)
CN1CCOCCOCCN(C)C1=O	none (no result: TNAP act mid DEA, SF-1 act, RORA act, E coli RNAP)
Cn1c(=O)c2c(nc(SCC(=O)Nc3ccc(N4CCOCC4)c(Cl)c3)n2C)n(C)c1=O	none
CC1(c2ccc3c(c2)OCO3)NC(=O)N(CC(=O)Nc2ccc(N3CCOCC3)cc2)C1=O (stereo unspecified)	none
N#Cc1c(/N=C/c2ccco2)sc2c1CCCCC2	SF-1 act 82
COc1cccc(OCC(=O)Nc2c(C(=O)Nc3ccc(OC)cc3OC)oc3ccccc23)c1	none
Cc1[nH]c2ccc(F)cc2c(=O)c1SC(F)(F)C(F)C(F)(F)F (stereo unspecified)	none
O=c1c2c3c(sc2nc2n1CCCC2)CCC3	none (no result: SF-1 act, RORA act, MT1-MMP txn act)
CNC(=O)[C@H](C)/C=C/C(NC(=O)OCc1ccccc1)c1ccc(C(=O)OC)cc1 (stereo partly specified)	none (no result: TNAP act mid DEA, SF-1 act, RORA act, E coli RNAP)
CCCc1cc(C(=O)NC2CCCC2)no1	RORA act 61.2
Cc1nc2ccc(NC(=O)N3CCCCC3)cc2s1	SF-1 act 54
COC(=O)c1c(-c2cccnc2)csc1NC(=O)c1cc(C)on1	SF-1 act 79.7, RORA act 56.8
O=C1N/C(=C\c2ccccc2)c2ccccc21	SF-1 act 63, RORA act 51
CN1CCN(c2ccc(C(=O)c3ccc(F)cc3)cc2)CC1	RORA act 61
COC(=O)c1cc(-c2ccccc2)n(CC(=O)O)c1C	none
Oc1ccc(-c2nnc(-c3ccc(O)cc3)nn2)cc1	none
CCN(CC)CCCN1C(=O)C(=O)/C(=C(/O)c2ccccc2)C1c1ccccn1 (stereo unspecified)	none
c1ccc2c(-c3nc(-c4ccncc4)no3)cccc2c1	SF-1 act 74
FC(F)(F)Oc1ccc(Nc2nc3ccccc3o2)cc1	RORA act 71, MT1-MMP txn act 2.2
Cc1ccn2cc(C(=O)Nc3ccccc3N3CCOCC3)nc2c1	RORA act 55
O=C(OCc1csc(-c2ccccc2)n1)c1cccs1	none
Cc1nc2ccccc2c(=O)n1NC(=O)Cc1ccccc1	none (no result: TNAP act mid DEA, SF-1 act, RORA act, E coli RNAP)
O=C(O)CCC(=O)N1CCN(c2ccc(C(=O)c3ccc(F)cc3)cc2)CC1	none

Screens from PubChem BioAssay.
